Mcl1-Noxa inh = Mcl-1/Noxa interaction inhibition; Q07820; TR-FRET Mcl-1/Noxa peptide binding, 2 h; inhibition, % at 21.7 µM; hit rate 1.5% among 220,000;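 active = compounds that cut the protein-peptide binding signal by more than 50% relative to plate controls in a single-dose test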;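 also: His-tagged Mcl-1 with rhodamine Noxa BH3 peptide and terbium anti-His antibody; 0% = Mcl-1 plus Noxa peptide wells and 100% = peptide-only wells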
Target sequence (Q07820 whole entry, looked up): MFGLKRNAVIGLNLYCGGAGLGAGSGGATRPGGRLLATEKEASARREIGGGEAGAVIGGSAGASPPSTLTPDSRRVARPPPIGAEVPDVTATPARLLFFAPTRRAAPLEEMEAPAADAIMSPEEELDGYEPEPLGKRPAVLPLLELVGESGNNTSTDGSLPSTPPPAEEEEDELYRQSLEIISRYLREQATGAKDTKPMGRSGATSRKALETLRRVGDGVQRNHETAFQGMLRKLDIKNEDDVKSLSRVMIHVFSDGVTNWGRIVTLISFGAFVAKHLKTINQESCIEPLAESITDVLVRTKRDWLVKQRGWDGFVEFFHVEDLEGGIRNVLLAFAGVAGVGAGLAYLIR
Mcl1 Bid PPI = Mcl-1/Bid interaction inhibition | Q07820 | TR-FRET Mcl-1/Bid-Dy647 peptide binding, 1536-well | hit rate 0.97% among 220,000 | inhibition, % at 21.7 µM;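 active = compounds that cut the binding signal by more than half at the single screening dose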;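 also: His-tagged Mcl-1 with europium anti-His antibody binding Bid BH3 peptide; 0% = Mcl-1 plus peptide wells and 100% = peptide-only wells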
Arbovirus inh = blocks arbovirus infection | arbovirus infection cell-based antiviral screen | inhibition, % at 10 µM | hit rate 0.37% among 200,000; in the data active = inhibition above about 30%
Bim-Mcl-1 = human Bim-Mcl-1 interaction inhibition; inhibition, % at 10 µM; AID 1009; Bead-based flow cytometry, Bim peptide-Mcl-1 binding; hit rate 0.1% among 190,000; Q07820; in the data active = inhibition above about 40%;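 also: 0% = no compound tracer wells and 100% = peptide blocker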
Biofilm kill mix = mixtures killing C. albicans biofilm. C. albicans biofilm persisters + clotrimazole, fluorescence viability; primary screen in compound mixtures of four per well. inhibition, % at 7.6 µM. hit rate 0.02% among 120,000. AID 1242;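 active = inhibition above 30.3% in the primary screen of four-compound pools, then above 30% when the compound was retested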;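 also: compounds exposed to preformed 24 h biofilms for 48 h; 0% = untreated biofilm control and 100% = clotrimazole plus chlorhexidine kill blank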
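Test system: C. albicans CAF4-2 wild-type biofilms; buffer or medium: RPMI/MOPS medium, pH 7.0; schedule: 24 h biofilm formation, then 48 h compound exposure, 37 °C; detection: Alamar Blue fluorescence; measure: percent inhibition of biofilm viability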
Calpain2 inh = calpain II (pig) inhibition | purified calpain II, fluorogenic peptide substrate, 30 min | inhibition, % at 16 µM | hit rate 0.37% among 220,000 | AID 1236;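 active = inhibition above about 50%, limit read from the data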
Active calls of the source: *. Only some compounds are listed: those with a hit (about 2.8% of all), similar ones and a draw of the others.

`COc1ccc(CC(=O)Nc2cccc(-c3ccc4nnc(C)n4n3)c2)cc1OC` gave Mcl1-Noxa inh 4.0, Mcl1 Bid PPI -5.8, Arbovirus inh -9.3, Bim-Mcl-1 0.0, Biofilm kill mix 14.7 and Calpain2 inh -1.2.
Screening Cc1sc2nc(C(C)Sc3n[nH]c(N)n3)[nH]c(=O)c2c1C (stereo not drawn) returned Mcl1-Noxa inh 32.2, Mcl1 Bid PPI -18.4, Arbovirus inh 4.0, Bim-Mcl-1 2.0, Biofilm kill mix 11.6 and Calpain2 inh -27.6.
Screening O=C(CCl)Nc1cc2[nH]c(=O)[nH]c2cc1Br returned Mcl1-Noxa inh 50.6*, Mcl1 Bid PPI -16.9, Arbovirus inh 7.2, Bim-Mcl-1 3.0, Biofilm kill mix 18.6 and Calpain2 inh -39.5.
C=CCNCCOCCOc1ccc(Cl)cc1C(C)(C)C was read as Mcl1-Noxa inh 22.5, Mcl1 Bid PPI 57.8*, Arbovirus inh -26.1, Bim-Mcl-1 -2.0, Biofilm kill mix 14.5 and Calpain2 inh -8.5.
`O=C(O)c1ccccc1Nc1ccccc1C(=O)O` gave Mcl1-Noxa inh 4.5, Mcl1 Bid PPI -9.8, Arbovirus inh 6.0, Bim-Mcl-1 2.0 and Calpain2 inh -10.5.
Cc1c(O)ccc(/C=N/Nc2nc(-c3cccnc3)nc3ccccc23)c1O was read as Mcl1-Noxa inh 89.2*, Mcl1 Bid PPI -10.6, Biofilm kill mix 7.1 and Calpain2 inh -20.7.
For NC(=O)C1CCN(C2=C(Cl)C(=O)c3ccccc3C2=O)CC1 the results were Mcl1-Noxa inh 88.3*, Mcl1 Bid PPI 26.6, Arbovirus inh -10.2, Bim-Mcl-1 16.0 and Calpain2 inh 14.9.
Screening CSc1ccccc1NC(=O)CN(C1CCCCC1)S(C)(=O)=O returned Mcl1-Noxa inh 0.0, Mcl1 Bid PPI -7.1, Arbovirus inh 3.0, Bim-Mcl-1 -1.0 and Calpain2 inh 4.1.
`COc1ccc(C(=O)N(Cc2ccccc2)Cc2cc3cc4c(cc3[nH]c2=O)OCCO4)cc1` gave Mcl1-Noxa inh 4.3, Mcl1 Bid PPI 95.0*, Arbovirus inh -23.3, Bim-Mcl-1 0.0 and Calpain2 inh -9.8.
For O=C1C2CC=C(Cl)CC2C(=O)N1CCCCCCN1C(=O)C2CC=C(Cl)CC2C1=O (stereo not drawn) the results were Mcl1-Noxa inh 54.8*, Mcl1 Bid PPI -26.9, Arbovirus inh -0.4, Bim-Mcl-1 1.0 and Calpain2 inh -198.8.
Screening O=C(O)CCCCCN1C(=O)/C(=C\c2cn(-c3ccccc3)nc2-c2cccs2)SC1=S returned Mcl1-Noxa inh 98.6*, Mcl1 Bid PPI 89.3*, Biofilm kill mix 15.5 and Calpain2 inh 29.9.
`O=C(COC(=O)CCCN=C1NS(=O)(=O)c2ccccc21)NC(=O)NC1CCCC1` gave Mcl1-Noxa inh 11.6, Mcl1 Bid PPI -19.6, Arbovirus inh 5.1, Bim-Mcl-1 102.0*, Biofilm kill mix 16.8 and Calpain2 inh -19.0.
`COc1ccc(CCn2c(=N)c(C(=O)NCc3ccco3)cc3c(=O)n4ccccc4nc32)cc1` gave Mcl1-Noxa inh 68.4*, Mcl1 Bid PPI -0.1, Arbovirus inh -12.5, Bim-Mcl-1 2.0 and Calpain2 inh -21.0.
`NS(=O)(=O)c1ccc(NC(=O)c2cccc(Cl)c2)cc1` gave Mcl1-Noxa inh 1.2, Mcl1 Bid PPI -18.9, Biofilm kill mix 6.8 and Calpain2 inh -7.4.
Screening CCn1c(-c2cc(C3CC3)nc3ccccc23)n[nH]c1=S returned Mcl1-Noxa inh 54.7*, Mcl1 Bid PPI -10.8, Arbovirus inh 9.1, Bim-Mcl-1 -5.0, Biofilm kill mix -10.4 and Calpain2 inh -11.5.
CN1CCN(CCCN2c3ccccc3Sc3ccc(Cl)cc32)CC1 was read as Mcl1-Noxa inh 77.2*, Mcl1 Bid PPI 44.7, Arbovirus inh -43.4, Bim-Mcl-1 -1.0, Biofilm kill mix 13.4 and Calpain2 inh -6.7.
`O=C1C(Cl)=C(N2CCC(C(=O)O)CC2)C(=O)c2ccccc21` gave Mcl1-Noxa inh 52.2*, Mcl1 Bid PPI -14.1, Biofilm kill mix 7.3 and Calpain2 inh 12.1.
O=C(O)c1ccc(Sc2ccccn2)c([N+](=O)[O-])c1 was read as Mcl1-Noxa inh 9.0, Mcl1 Bid PPI -19.1, Arbovirus inh 8.4, Bim-Mcl-1 -2.0, Biofilm kill mix 8.2 and Calpain2 inh 16.8.
O=C(O)/C(=C\c1ccccc1OC(F)F)Sc1nnc(-c2ccc(F)cc2)o1 was read as Mcl1-Noxa inh -12.0, Mcl1 Bid PPI -13.6, Arbovirus inh -18.2, Bim-Mcl-1 0.0, Biofilm kill mix 13.8 and Calpain2 inh 0.9.
CC(=O)c1c(C)[nH]c(C(=O)OCc2c(F)cccc2Cl)c1C was read as Mcl1-Noxa inh 1.1, Mcl1 Bid PPI -10.9, Arbovirus inh 2.8, Bim-Mcl-1 -1.0, Biofilm kill mix 4.2 and Calpain2 inh 3.5.
NC1=NC(=O)/C(=C\c2ccco2)S1 was read as Mcl1-Noxa inh 56.9*, Mcl1 Bid PPI -68.9, Biofilm kill mix 18.1 and Calpain2 inh -20.9.
`COc1cc(OC)cc(C(=O)Nc2cccc(C(C)=O)c2)c1` gave Mcl1-Noxa inh 14.2, Mcl1 Bid PPI -15.7, Arbovirus inh -4.8, Bim-Mcl-1 0.0 and Calpain2 inh 30.2.
`NS(=O)(=O)c1ccc(Sc2nc3ccccc3s2)c([N+](=O)[O-])c1` gave Mcl1-Noxa inh -1.6, Mcl1 Bid PPI -14.0, Biofilm kill mix 24.5 and Calpain2 inh -11.2.
For COc1ccc2c(c1OC)C(=O)N(c1ccc(C)cc1)C2 the results were Mcl1-Noxa inh -28.7, Mcl1 Bid PPI -20.6, Biofilm kill mix 13.7 and Calpain2 inh 25.7.
O=C(O)C(Cc1ccccc1)N1C(=O)/C(=C/c2cccc3ccccc23)SC1=S (stereo not drawn) was read as Mcl1-Noxa inh 78.2*, Mcl1 Bid PPI 91.0*, Arbovirus inh -10.3, Bim-Mcl-1 4.0 and Calpain2 inh 56.3*.
For CC(=O)c1c(C)[nH]c(C(=O)OCc2cccc(Cl)c2)c1C the results were Mcl1-Noxa inh 3.1, Mcl1 Bid PPI -0.2, Arbovirus inh -1.4, Bim-Mcl-1 -4.0, Biofilm kill mix 12.1 and Calpain2 inh 53.8*.
Screening COc1ccc(-c2ccc(C#N)c(SCC(=O)Nc3sc4c(c3C#N)CCC4)n2)cc1OC returned Mcl1-Noxa inh 16.2, Mcl1 Bid PPI 72.8*, Arbovirus inh -10.7, Bim-Mcl-1 18.0 and Calpain2 inh -73.2.
`Cc1ccc(Cn2nc(C)c(NC(=O)CSc3nc4c(c(C(F)(F)F)n3)CCc3ccccc3-4)c2C)cc1` gave Mcl1-Noxa inh 34.2, Mcl1 Bid PPI 74.2*, Arbovirus inh -2.6, Bim-Mcl-1 -3.0, Biofilm kill mix 10.1 and Calpain2 inh -7.2.
`O=C(c1ccc(Cl)cc1)c1oc2ccccc2c1CS(=O)(=O)c1ccccc1` gave Mcl1-Noxa inh -8.9, Mcl1 Bid PPI 14.5, Arbovirus inh 3.8, Bim-Mcl-1 -6.0 and Calpain2 inh 60.1*.
For O=C(COc1ccc(/C=N/NC(=O)c2cc3ccccc3o2)cc1Br)Nc1ccccc1 the results were Mcl1-Noxa inh 2.5, Mcl1 Bid PPI 82.0*, Arbovirus inh -26.9, Bim-Mcl-1 0.0 and Calpain2 inh -265.6.
Screening O=C(N/N=C\c1ccc(Cl)s1)c1ccc(Cn2cccn2)o1 returned Mcl1-Noxa inh -1.0, Mcl1 Bid PPI -13.3, Arbovirus inh -17.6, Bim-Mcl-1 -3.0, Biofilm kill mix 5.3 and Calpain2 inh -1.3.

Assay outcomes (PubChem)
